{"data": "Measured values pooled from the literature", "target": "Serine/threonine-protein kinase Chk2 (CHEK2, Homo sapiens, UniProt O96017)", "note": "Each line is one published result; the experiments were not run side by side."}
{"SMILES": "C=CC(=O)N1CCC(C(=O)NCC(=O)N2CCN(c3nc(-c4cnc(N)nc4C(F)F)nc(N4CCOCC4)n3)CC2)CC1", "assay": "binding, competition with immobilised ligand", "setting": "1 µM", "remaining binding": "88%"}
{"SMILES": "c1cnn2ncc(-c3ccnc(N4CCC45COC5)n3)c2c1", "assay": "binding", "setting": "1 µM", "remaining binding": "77%"}
{"SMILES": "COc1cnc(Nc2cccc(S(N)(=O)=O)c2)nc1N1CCN(c2ccccc2)C(=O)C1", "assay": "binding, competition with immobilised ligand", "setting": "1 µM", "remaining binding": "86%"}
{"SMILES": "CN(C)C(=O)Cn1cc(-c2nc(C3(c4ccc(-c5cnc(N)nc5)cc4)CC3)no2)cn1", "assay": "cell-free assay, competition with immobilised ligand", "setting": "1 µM", "remaining binding": "100%"}
{"SMILES": "CN(C)c1nccc(-c2cnc3ncccn23)n1", "assay": "binding", "setting": "1 µM", "remaining binding": "79%"}
{"SMILES": "COc1cccc(CNC(=O)c2nc3scc(COCc4ccc(C(=O)O)cc4)c3c(=O)[nH]2)c1", "assay": "cell-free assay, competition with immobilised ligand", "setting": "1 µM", "remaining binding": "92%"}
{"SMILES": "CN(CCCC(F)(F)F)c1nccc(-c2cnn3ncccc23)n1", "assay": "binding", "setting": "1 µM", "remaining binding": "99%"}
{"SMILES": "Cn1nc(C(=O)NCc2ccc(C(=O)O)cc2)cc1-c1ccc2[nH]ccc2c1", "assay": "cell-free assay, competition with immobilised ligand", "setting": "0.1 µM", "remaining binding": "100%"}
{"SMILES": "NC(=O)c1nc(Nc2ccccc2)sc1NC(=O)C1CCCCC1", "assay": "cell-free assay, competition with immobilised ligand", "setting": "10 µM", "remaining binding": "2.7%"}
{"SMILES": "Cc1cnn2ncc(-c3ccnc(N(C)C)n3)c2c1", "assay": "binding", "setting": "1 µM", "remaining binding": "84%"}
{"SMILES": "CCN1CCN(Cc2ccc(C(=O)Nc3ccc(C)c(Oc4ccc5c(c4)CC(=O)N5)c3)cc2C(F)(F)F)CC1", "assay": "binding, competition with immobilised ligand", "setting": "1 µM", "remaining binding": "100%"}
{"SMILES": "C[C@@H]1CCN(c2nccc(-c3cnn4ncccc34)n2)C1", "assay": "binding", "setting": "1 µM", "remaining binding": "71%"}
{"SMILES": "O=C(NCCCN1CCOCC1)c1ccc(Nc2nccc(-c3cc4ccccc4s3)n2)cc1", "assay": "binding, competition with immobilised ligand", "setting": "1 µM", "remaining binding": "79%"}
{"SMILES": "COc1cc(C(=O)N2CCC(N3CCN(C)CC3)CC2)ccc1Nc1ncc2c(n1)N(C)c1ccccc1C(=O)N2C", "assay": "binding, competition with immobilised ligand", "setting": "10 µM", "remaining binding": "66%"}
{"SMILES": "CN(C)c1nccc(-c2cnn3ncccc23)n1", "assay": "binding", "setting": "1 µM", "remaining binding": "100%"}
{"SMILES": "O=C(NCCCN1CCOCC1)c1ccc(Nc2ncc(Cl)c(-c3ccc(Cl)s3)n2)cc1", "assay": "binding, competition with immobilised ligand", "setting": "1 µM", "remaining binding": "82%"}
{"SMILES": "CO[C@@H](C)c1c(Nc2ccc([C@@H](N(C)C(=O)C3CCS(=O)(=O)CC3)C(F)(F)F)cc2)cnc2cc(Cl)nn12", "assay": "cell-free assay, competition with immobilised ligand", "setting": "1 µM", "remaining binding": "100%"}
{"SMILES": "Cc1cnc(Nc2ccc(C(=O)N3CCC(N4CCCC4)CC3)cc2)nc1-c1cc2ccccc2s1", "assay": "binding, competition with immobilised ligand", "setting": "1 µM", "remaining binding": "100%"}
{"SMILES": "CC(=O)c1c(NS(C)(=O)=O)c2cc(-c3ccc(Cl)cc3)c(-c3ccc(Cl)cc3Cl)nc2n(C)c1=O", "assay": "cell-free assay, competition with immobilised ligand", "setting": "1 µM", "remaining binding": "100%"}
{"SMILES": "N[C@@H]1CCN(c2nccc(-c3cnn4ncccc34)n2)C1", "assay": "binding", "setting": "1 µM", "remaining binding": "100%"}
{"SMILES": "C[C@@]1(Cc2ccc(C#N)cc2)C(=O)N(c2cc(Cl)cc(Cl)c2)c2ncc(C(=O)NC3(c4nc(C5CCC5)no4)CC3)n21", "assay": "cell-free assay, competition with immobilised ligand", "setting": "1 µM", "remaining binding": "100%"}
{"SMILES": "C[C@@H](c1ccc(-n2cnc3c(N)ncnc32)cc1)N1CCc2nn(C)c(Cc3ccccc3)c2C1=O", "assay": "binding, competition with immobilised ligand", "setting": "0.1 µM", "remaining binding": "100%"}
{"SMILES": "CNC(=O)Nc1ccc2c(c1)CC[C@@]21OC(=O)N(CC(=O)N(Cc2ccc(F)cc2)[C@@H](C)C(F)(F)F)C1=O", "assay": "cell-free assay, competition with immobilised ligand", "setting": "1 µM", "remaining binding": "100%"}
{"SMILES": "O=C(Nc1c[nH]nc1C(=O)NC1CCNCC1)c1cc(F)cc(F)c1", "assay": "binding, competition with immobilised ligand", "setting": "1 µM", "remaining binding": "100%"}
